Activity calls are given as the source filed them. No cut-off for these calls is given here.
Legend:
[1] = system: HL-60; experiment: Induction of apoptosis in human mitochondrial gene-knockout HL60 cells at 30 uM after 72 hrs by propidium iodide staining-based flow cytometric analysis; format: functional, cell-based
[2] = system: HL-60; experiment: Induction of apoptosis in human HL60 cells at 30 uM after 24 hrs by propidium iodide staining-based flow cytometric analysis; format: functional, cell-based
[3] = system: HL-60; experiment: Antiproliferative activity against human mitochondrial gene-knockout HL60 cells after 48 hrs by MTT assay; format: functional, cell-based; conditions: HL-60, 48 h
Outline: (§1)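 HL60 cells were grown in RPMI-1640 with 5% FBS. The mtDNA-knockout line was derived by 6−8 weeks in ethidium bromide (50 ng/mL) and kept with 50 μg/mL uridine and 1 mM pyruvate. Compound in DMSO was serially diluted 3-fold in RPMI […], in triplicate. Cells at 0.2 × 10⁶/mL final ran 48 h at 37 °C, 5% CO₂. MTT was added for 2 h, then overnight lysis, read at A570. IC50 is a dose-response mean ± SEM (n = 2/3).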

[4] = system: HL-60; experiment: Antiproliferative activity against human HL60 cells after 48 hrs by MTT assay; format: functional, cell-based; conditions: HL-60, 48 h; outline: as §1
[5] = Inhibition of tPMET complex in human mitochondrial gene-knockout HL60 cells after 30 mins by WST-1/mPMS reduction assay; format: cell-based; conditions: HL-60, 0.5 h
Outline: (§2)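 Exponential-phase cells were resuspended in HBSS at 1.0 × 10⁶ cells/mL final. Compound in DMSO was serially diluted 10-fold in HBSS from 200 μM, in triplicate, and preincubated 30 min at 37 °C, 5% CO₂. WST-1 (500 μM final) with mPMS (20 μM final) was then added. Reduction was read in real time at 450 nm over 40 min. IC50 is a dose-response mean ± SEM (n = 2/3).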

[6] = Inhibition of tPMET complex in human HL60 cells after 30 mins by WST-1/mPMS reduction assay; format: cell-based; conditions: HL-60, 0.5 h; outline: as §2
[7] = system: HL-60; experiment: Cell cycle arrest in human mitochondrial gene-knockout HL60 cells assessed as accumulation at G2 phase at 30 uM after 24 hrs by propidium iodide staining-based flow cytometric analysis (reference value: 18 %); format: functional
[8] = system: HL-60; experiment: Cell cycle arrest in human mitochondrial gene-knockout HL60 cells assessed as accumulation at S phase at 30 uM after 24 hrs by propidium iodide staining-based flow cytometric analysis (reference value: 24 %); format: functional
[9] = system: HL-60; experiment: Cell cycle arrest in human mitochondrial gene-knockout HL60 cells assessed as accumulation at G1 phase at 30 uM after 24 hrs by propidium iodide staining-based flow cytometric analysis (reference value: 55 %); format: functional
[10] = system: HL-60; experiment: Cell cycle arrest in human mitochondrial gene-knockout HL60 cells assessed as accumulation at sub G1 phase at 30 uM after 24 hrs by propidium iodide staining-based flow cytometric analysis (reference value: 3 %); format: functional
[11] = system: HL-60; experiment: Cell cycle arrest in human HL60 cells assessed as accumulation at G2 phase at 30 uM after 24 hrs by propidium iodide staining-based flow cytometric analysis (reference value: 22 %); format: functional
[12] = system: HL-60; experiment: Cell cycle arrest in human HL60 cells assessed as accumulation at G1 phase at 30 uM after 24 hrs by propidium iodide staining-based flow cytometric analysis (reference value: 38 %); format: functional
[13] = system: HL-60; experiment: Cell cycle arrest in human HL60 cells assessed as accumulation at sub G1 phase at 30 uM after 24 hrs by propidium iodide staining-based flow cytometric analysis (reference value: 11 %); format: functional
[14] = system: HL-60; experiment: Cell cycle arrest in human HL60 cells assessed as accumulation at S phase at 30 uM after 24 hrs by propidium iodide staining-based flow cytometric analysis (reference value: 28 %); format: functional

IC50 [3] [µM]	IC50 [4] [µM]	Structure (SMILES)	Activity [1]	Activity [2]	IC50 [5] [µM]	IC50 [6] [µM]	Activity [7] [%]	Activity [8] [%]	Activity [9] [%]	Activity [10] [%]	Activity [11] [%]	Activity [12] [%]	Activity [13] [%]	Activity [14] [%]
63	16	COC1=C(OC)C(=O)C(CCCCCCCCCCOc2cc(O)cc(O)c2)=C(C)C1=O	Active	Active	13	6	–	–	–	–	–	–	–	–
44	35	COC1=C(OC)C(=O)C(CCCCCCCCCCn2cc[n+](C)c2)=C(C)C1=O	–	–	78	23	–	–	–	–	–	–	–	–
> 200	> 200	COC1=C(OC)C(=O)C(CCCCCCCCCCc2c(O)cc(O)cc2O)=C(C)C1=O	–	–	9	21	–	–	–	–	–	–	–	–
5	2	COC1=C(OC)C(=O)C(CCCCCCCCCCn2cc[n+](Cc3ccccc3)c2)=C(C)C1=O	–	–	68	9	–	–	–	–	–	–	–	–
3	2	COC1=C(OC)C(=O)C(CCCCCCCCCC[N+](Cc2ccccc2)(Cc2ccccc2)Cc2ccccc2)=C(C)C1=O	–	Active	54	14	–	–	–	–	–	–	–	–
> 200	33	COC1=C(OC)C(=O)C(CCCCCCCCCCN(Cc2ccccc2)Cc2ccccc2)=C(C)C1=O	–	–	> 200	> 200	–	–	–	–	–	–	–	–
15	3	COC1=C(OC)C(=O)C(CCCCCCCCCCn2ccnc2)=C(C)C1=O	–	–	33	14	–	–	–	–	–	–	–	–
3	3	COC1=C(OC)C(=O)C(CCCCCCCCCC[N+](C)(Cc2ccccc2)Cc2ccccc2)=C(C)C1=O.[I-]	–	Active	47	10	0	0	35	0	10	24	57	8
15	13	COC1=C(OC)C(=O)C(CCCO)=C(C)C1=O	–	–	92	> 200	–	–	–	–	–	–	–	–
> 200	> 200	COC1=C(OC)C(=O)C(CCCOCc2cccc(S(=O)(=O)O)c2)=C(C)C1=O	–	–	> 200	> 200	–	–	–	–	–	–	–	–
8	13	COC1=C(OC)C(=O)C(CCCCCO)=C(C)C1=O	–	–	123	> 200	–	–	–	–	–	–	–	–
120	143	COC1=C(OC)C(=O)C(CCCCCCCCCCOCc2cccc(S(=O)(=O)O)c2)=C(C)C1=O	–	–	70	81	–	–	–	–	–	–	–	–
> 200	1	COC1=C(OC)C(=O)C(CCCCCCCCCC[N+]2(C)CCOCC2)=C(C)C1=O	–	–	> 200	122	–	–	–	–	–	–	–	–
15	3	COC1=C(OC)C(=O)C(CCCCCCCCCCN2CCOCC2)=C(C)C1=O	–	–	46	33	–	–	–	–	–	–	–	–
> 200	36	COC1=C(OC)C(=O)C(CCCCCCCCCCO)=C(C)C1=O [IDEBENONE]	–	–	70	77	15	36	36	99	35	51	12	2
